pIC50: −log10 of the molar value. Calls of active or inactive are those of the source. The rule behind the calls is not given here.
Legend:
HT-29 [1] = experiment: Induction of apoptosis in human HT-29 cells assessed as dead cells at 5 uM after 24 hrs by PE annexin V and 7-Aminoactinomycin D staining-based flow cytometry (reference value: 1.33%); assay type: functional
In short: (§1)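 HT29 cells (RPMI, 10% FBS) treated with 1.25, 2.5 or 5 μM, or DMSO control, for 24 h at 37 °C. Cells then harvested, washed twice in cold PBS and resuspended at 1×10^6 cells/ml in binding buffer. Stained with PE annexin V and 7-AAD for 15 min at RT in the dark, then analysed by flow cytometry. 7-AAD-positive cells counted as dead.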

HT-29 [2] = experiment: Induction of apoptosis in human HT-29 cells at 5 uM after 24 hrs by PE annexin V and 7-Aminoactinomycin D staining-based flow cytometry (reference value: 6.8%); assay type: functional; in short: as §1
HT-29 [3] = experiment: Induction of apoptosis in human HT-29 cells assessed as increase in caspase 3/7 activation after 24 hrs by fluorescence spectrophotometry relative to control; assay type: functional; set-up: concentration or dose not given beside the values
In short: (§2)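 HT29 cells seeded at 1×10^4/well and grown 24 h, then treated 24 h with 1.25–5 µM compound or DMSO. Equal volume of Apo-ONE caspase-3/7 reagent added, shaken 30 s, incubated 2 h at RT. Cleaved-substrate fluorescence read at ex 498/em 521 nm, expressed relative to DMSO cells. Means ± SD, triplicate, one representative experiment.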

A549 = experiment: Cytotoxicity against human A549 cells after 48 hrs by MTS assay; assay type: functional, cell-based; settings: A549, 48 h
In short: (§3)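 A549, MCF-7 and UACC903 cells grown in DMEM with 10% FBS at 37°C, 5% CO2. 5×10^3 cells/well were left to adhere 24 h, then treated 48 h with compound (DMSO stock diluted in DMEM, 0.5–50 µM). MTS read at 490 nm and normalized to control. Dose-response fitted as sigmoidal, variable slope. Triplicates from at least two independent experiments.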

MEF = experiment: Cytotoxicity against mouse MEF cells after 48 hrs by MTS assay; assay type: cell-based
In short: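 Mouse embryonic fibroblasts exposed to compound for 48 h; viability then read by MTS colorimetric assay. IC50 derived from the viability data.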

UACC-903 = experiment: Cytotoxicity against human UACC903 cells after 48 hrs by MTS assay; assay type: functional, cell-based; settings: UACC-903, 48 h; in short: as §3
HT-29 [4] = experiment: Induction of apoptosis in human HT-29 cells assessed as early apoptotic cells at 5 uM after 24 hrs by PE annexin V and 7-Aminoactinomycin D staining-based flow cytometry (reference value: 1.37%); assay type: functional
In short: (§4)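 HT29 cells were treated with 1.25–5.0 µM compound or DMSO for 24 h at 37°C, harvested by low-speed centrifugation and washed twice in cold PBS. They were resuspended in binding buffer at 1×10^6 cells/ml, stained with PE annexin V and 7-AAD for 15 min at RT in the dark, and quantified by flow cytometry.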

HT-29 [5] = experiment: Induction of apoptosis in human HT-29 cells assessed as dead cells at 1.25 uM after 24 hrs by PE annexin V and 7-Aminoactinomycin D staining-based flow cytometry (reference value: 1.33%); assay type: functional; in short: as §1
HT-29 [6] = experiment: Inhibition of AKT expression in human HT-29 cells assessed as total AKT level at 2 uM after 24 hrs by Western blotting; assay type: functional, cell-based
In short: (§5)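 HT29 cells treated 24 h with 1 or 2 µM compound or no drug. Lysed in HEPES/NaCl/EDTA/NP40 buffer with phosphatase and protease inhibitors. Protein equalized by Bradford, run on 10% gels, semi-dry transfer to nitrocellulose, blocked in 5% milk. Pan-Akt or phospho-Akt rabbit polyclonal primaries overnight at 4°C, HRP secondaries, chemiluminescence. β-actin loading control.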

HT-29 [7] = experiment: Induction of apoptosis in human HT-29 cells assessed as viable cells at 2.5 uM after 24 hrs by PE annexin V and 7-Aminoactinomycin D staining-based flow cytometry (reference value: 93.2%); assay type: functional; settings: HT-29, 24 h, read-out: Activity; in short: as §4
HT-29 [8] = experiment: Induction of apoptosis in human HT-29 cells assessed as viable cells at 1.25 uM after 24 hrs by PE annexin V and 7-Aminoactinomycin D staining-based flow cytometry (reference value: 93.2%); assay type: functional; settings: HT-29, 24 h, read-out: Activity; in short: as §4
[9] = biological target: RAC-alpha serine/threonine-protein kinase (Homo sapiens) (UniProt P31749); experiment: Inhibition of AKT phosphorylation in human HT-29 cells assessed as p-AKT level at 1 uM after 24 hrs by Western blotting; assay type: cell-based; in short: as §5
Sequence of RAC-alpha serine/threonine-protein kinase (Homo sapiens) (P31749 whole entry): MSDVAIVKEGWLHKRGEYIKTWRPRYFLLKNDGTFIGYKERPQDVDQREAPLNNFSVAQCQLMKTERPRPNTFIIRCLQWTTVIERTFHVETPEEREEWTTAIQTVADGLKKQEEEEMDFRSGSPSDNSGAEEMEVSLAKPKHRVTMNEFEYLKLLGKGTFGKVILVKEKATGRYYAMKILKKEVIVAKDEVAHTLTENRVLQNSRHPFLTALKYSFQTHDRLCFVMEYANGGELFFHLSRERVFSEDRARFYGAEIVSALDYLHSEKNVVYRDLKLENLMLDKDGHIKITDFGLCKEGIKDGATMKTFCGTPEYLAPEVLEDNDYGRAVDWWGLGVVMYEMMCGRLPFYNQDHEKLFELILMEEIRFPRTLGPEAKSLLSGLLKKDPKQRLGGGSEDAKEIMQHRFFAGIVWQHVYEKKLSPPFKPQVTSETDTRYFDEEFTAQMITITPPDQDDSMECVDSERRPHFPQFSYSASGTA

HT-29 [10] = experiment: Induction of apoptosis in human HT-29 cells assessed as dead cells at 2.5 uM after 24 hrs by PE annexin V and 7-Aminoactinomycin D staining-based flow cytometry (reference value: 1.33%); assay type: functional; in short: as §1
HT-29 [11] = experiment: Induction of apoptosis in human HT-29 cells assessed as increase in caspase 3/7 activation after 24 hrs by fluorescence spectrophotometry; assay type: functional, cell-based; in short: as §2
HT-29 [12] = experiment: Induction of apoptosis in human HT-29 cells at 2.5 uM after 24 hrs by PE annexin V and 7-Aminoactinomycin D staining-based flow cytometry; assay type: functional; in short: as §1
HT-29 [13] = experiment: Induction of apoptosis in human HT-29 cells after 24 hrs by PE annexin V and 7-Aminoactinomycin D staining-based flow cytometry; assay type: functional, cell-based; in short: as §4
MCF7 = experiment: Cytotoxicity against human MCF7 cells after 48 hrs by MTS assay; assay type: functional, cell-based; settings: MCF7, 48 h; in short: as §3
HT-29 [14] = experiment: Induction of apoptosis in human HT-29 cells assessed as viable cells at 5 uM after 24 hrs by PE annexin V and 7-Aminoactinomycin D staining-based flow cytometry (reference value: 93.2%); assay type: functional; settings: HT-29, 24 h, read-out: Activity; in short: as §4
HT-29 [15] = experiment: Induction of apoptosis in human HT-29 cells assessed as late apoptosis or necrotic cells at 5 uM after 24 hrs by PE annexin V and 7-Aminoactinomycin D staining-based flow cytometry (reference value: 4.1%); assay type: functional; in short: as §4
HT-29 [16] = experiment: Induction of apoptosis in human HT-29 cells assessed as late apoptosis or necrotic cells at 2.5 uM after 24 hrs by PE annexin V and 7-Aminoactinomycin D staining-based flow cytometry (reference value: 4.1%); assay type: functional; in short: as §4
HT-29 [17] = experiment: Induction of apoptosis in human HT-29 cells assessed as early apoptotic cells at 2.5 uM after 24 hrs by PE annexin V and 7-Aminoactinomycin D staining-based flow cytometry (reference value: 1.37%); assay type: functional; in short: as §4
HT-29 [18] = experiment: Cytotoxicity against human HT-29 cells after 48 hrs by MTS assay; assay type: functional, cell-based; settings: HT-29, 48 h
In short: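 HT29 cells maintained in RPMI with 10% FBS. 5×10^3 cells/well were left to adhere 24 h, then exposed 48 h to compound (DMSO stock diluted in DMEM, 0.5–50 µM). MTS absorbance at 490 nm normalized to control. IC50 from sigmoidal variable-slope fit. Triplicates, at least two independent experiments.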

HT-29 [19] = experiment: Induction of apoptosis in human HT-29 cells at 1.25 uM after 24 hrs by PE annexin V and 7-Aminoactinomycin D staining-based flow cytometry; assay type: functional; in short: as §1
HT-29 [20] = experiment: Inhibition of AKT expression in human HT-29 cells assessed as total AKT level at 1 uM after 24 hrs by Western blotting; assay type: functional, cell-based; in short: as §5
HT-29 [21] = experiment: Induction of apoptosis in human HT-29 cells assessed as early apoptotic cells at 1.25 uM after 24 hrs by PE annexin V and 7-Aminoactinomycin D staining-based flow cytometry (reference value: 1.37%); assay type: functional; in short: as §4
HT-29 [22] = experiment: Induction of apoptosis in human HT-29 cells assessed as late apoptosis or necrotic cells at 1.25 uM after 24 hrs by PE annexin V and 7-Aminoactinomycin D staining-based flow cytometry (reference value: 4.1%); assay type: functional; in short: as §4
HT-29 [23] = experiment: Induction of apoptosis in human HT-29 cells assessed as DNA fragmentation at 5 uM after 48 hrs by TUNEL assay; assay type: functional, cell-based
In short: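 1×10^5 HT29 cells/well grown 24 h in 10% serum medium, then exposed to 5 µM compound. Fragmented DNA stained with ApopTag Red in situ kit, Hoechst nuclear counterstain. Red TUNEL-positive versus blue total nuclei scored by fluorescence microscopy.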

Bos taurus = organism: Bos taurus; experiment: Inhibition of bovine brain tubulin polymerization at 10 uM after 1 hrs by fluorescence assay
In short: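 Compound at 10 µM final, DMSO as control. Fluorescence (ex 360, em 440 nm) read every 10 s for 1 h at 37°C, duplicate wells.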

[24] = biological target: RAC-alpha serine/threonine-protein kinase (Homo sapiens) (UniProt P31749); experiment: Inhibition of AKT phosphorylation in human HT-29 cells assessed as p-AKT level at 2 uM after 24 hrs by Western blotting; assay type: cell-based; in short: as §5

For `N#CSCc1ccc(CN2C(=O)C(=O)c3cc(Br)cc(Br)c32)cc1`, the Activity (HT-29 [1]) was 11.4%, the Activity (HT-29 [2]) was 66.98% and the “fold change (FC)” value (HT-29 [3]) was 16. For the same compound, the pIC50 (A549) was 5.60, the pIC50 (MEF) was < 4.70 and the pIC50 (UACC-903) was 5.65. For the same compound, the Activity (HT-29 [4]) was 2.68%, the Activity (HT-29 [5]) was 2.59% and the inhibition (HT-29 [6]) was “Active”. The viability at 2.5 µM (HT-29 [7]) was 60.6%, the viability at 1.25 µM (HT-29 [8]) was 88.5% and the inhibition [9] was “inactive”. For the same compound, the Activity (HT-29 [10]) was 7.76%, the Activity (HT-29 [11]) was “Dose-dependent effect” and the Activity (HT-29 [12]) was 39.46%. For the same compound, the Activity (HT-29 [13]) was “Dose-dependent effect”, the pIC50 (MCF7) was 4.61 and the viability at 5 µM (HT-29 [14]) was 33.1%. For the same compound, the Activity (HT-29 [15]) was 52.9%, the Activity (HT-29 [16]) was 21.1% and the Activity (HT-29 [17]) was 10.6%. For the same compound, the pIC50 (HT-29 [18]) was 5.94, the Activity (HT-29 [19]) was 11.47% and the inhibition (HT-29 [20]) was “Active”. For the same compound, the Activity (HT-29 [21]) was 4.42%, the Activity (HT-29 [22]) was 4.46% and the Activity (HT-29 [23]) was “Active”. The inhibition (Bos taurus) was 71%.
For `N#CSCCCN1C(=O)C(=O)c2cc(Br)cc(Br)c21`, the pIC50 (A549) was 5.45, the pIC50 (UACC-903) was 5.54 and the pIC50 (MCF7) was 5.01. For the same compound, the pIC50 (HT-29 [18]) was 5.49.
For `O=C1C(=O)N(CCCCl)c2c(Br)cc(Br)cc21`, the pIC50 (A549) was 5.28, the pIC50 (UACC-903) was 5.07 and the pIC50 (MCF7) was 4.67. For the same compound, the pIC50 (HT-29 [18]) was 5.59.
`O=C1C(=O)N(Cc2ccc(CBr)cc2)c2c(Br)cc(Br)cc21` was tested, and the pIC50 (A549) was 5.10, the pIC50 (UACC-903) was 5.58 and the pIC50 (MCF7) was 4.56. It also gave a pIC50 (HT-29 [18]) of 5.29.
In the case of `N#C[Se]Cc1ccc(CN2C(=O)C(=O)c3cc(Br)cc(Br)c32)cc1`, the pIC50 (A549) was 5.62, the pIC50 (UACC-903) was 4.92 and the pIC50 (MCF7) was 5.84. For the same compound, the pIC50 (HT-29 [18]) was 5.59.
In the case of `O=C1C(=O)N(CCCN=C=S)c2c(Br)cc(Br)cc21`, the Activity (HT-29 [1]) was 8.22%, the Activity (HT-29 [2]) was 61.5% and the “fold change (FC)” value (HT-29 [3]) was 16. The pIC50 (A549) was 5.67, the pIC50 (MEF) was < 4.70 and the pIC50 (UACC-903) was 5.36. For the same compound, the Activity (HT-29 [4]) was 4.78%, the Activity (HT-29 [5]) was 1.92% and the inhibition (HT-29 [6]) was “Active”. For the same compound, the viability at 2.5 µM (HT-29 [7]) was 78.8%, the viability at 1.25 µM (HT-29 [8]) was 91.5% and the inhibition [9] was “inactive”. For the same compound, the Activity (HT-29 [10]) was 2.9%, the Activity (HT-29 [11]) was “Dose-dependent effect” and the Activity (HT-29 [12]) was 21.23%. For the same compound, the Activity (HT-29 [13]) was “Dose-dependent effect”, the pIC50 (MCF7) was 5.05 and the viability at 5 µM (HT-29 [14]) was 38.5%. It also gave an Activity (HT-29 [15]) of 48.5%, an Activity (HT-29 [16]) of 11.4% and an Activity (HT-29 [17]) of 6.93%. For the same compound, the pIC50 (HT-29 [18]) was 5.81, the Activity (HT-29 [19]) was 8.54% and the inhibition [24] was “Active”. For the same compound, the inhibition (HT-29 [20]) was “inactive”, the Activity (HT-29 [21]) was 2.83% and the Activity (HT-29 [22]) was 3.79%. The Activity (HT-29 [23]) was “Active” and the inhibition (Bos taurus) was 62%.
With `CC(=O)O[C@H]1C(=O)[C@@]2(C)[C@H]([C@H](OC(=O)c3ccccc3)[C@]3(O)C[C@H](OC(=O)[C@H](O)[C@@H](NC(=O)c4ccccc4)c4ccccc4)C(C)=C1C3(C)C)[C@]1(OC(C)=O)CO[C@@H]1C[C@@H]2O` the inhibition (Bos taurus) was “inactive”.
